The record followed here is ChEMBL document CHEMBL1157559, “Synthesis and biological evaluation of novel pyrazolyl-2,4-thiazolidinediones as anti-inflammatory and neuroprotective agents” (Bioorg Med Chem, 2010).

For series [1], the target named is T1, Prostaglandin G/H synthase 1 (Ovis aries) (UniProt P05979).
T1 sequence (whole entry): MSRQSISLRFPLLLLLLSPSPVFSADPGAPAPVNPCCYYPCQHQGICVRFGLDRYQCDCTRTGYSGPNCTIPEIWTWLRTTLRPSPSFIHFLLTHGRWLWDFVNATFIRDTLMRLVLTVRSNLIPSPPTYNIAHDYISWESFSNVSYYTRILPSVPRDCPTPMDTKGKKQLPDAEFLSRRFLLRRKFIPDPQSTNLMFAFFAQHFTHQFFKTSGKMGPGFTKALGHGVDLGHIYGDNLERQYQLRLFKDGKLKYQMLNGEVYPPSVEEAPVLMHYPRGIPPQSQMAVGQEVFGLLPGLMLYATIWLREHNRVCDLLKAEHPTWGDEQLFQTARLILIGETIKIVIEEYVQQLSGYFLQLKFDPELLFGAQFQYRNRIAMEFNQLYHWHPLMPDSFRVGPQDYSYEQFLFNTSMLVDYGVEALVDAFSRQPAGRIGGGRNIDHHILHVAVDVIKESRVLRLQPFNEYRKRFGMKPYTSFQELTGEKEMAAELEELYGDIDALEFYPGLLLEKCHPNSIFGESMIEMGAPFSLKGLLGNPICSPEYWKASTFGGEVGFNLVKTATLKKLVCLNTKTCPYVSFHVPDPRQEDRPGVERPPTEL
Kind of series: Inhibition of ovine COX1 at 10 uM. The procedure, abridged:
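Kit assay with ovine COX-1, run per manufacturer's protocol. Read-out was percent inhibition of prostaglandin production, with compound at 10 µM and three experiments.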

Another series has as its system HL-60. Kind of series: Inhibition of phagocyte respiratory burst in human HL60 cells after 6 to 7 days by luminol-induced chemiluminescence. The class given is functional, cell-based. In outline: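 HL-60 cells differentiated 6–7 days in DMEM-F12 with 10% FBS and 1.3% DMSO, washed into serum-free, phenol red-free medium, then held 30 min at 37 °C before compound or DMSO was added. Luminol injected, 7.5 min baseline recorded, then FMLP injected (final 1 µM; luminol 5 mM; DMSO 0.5%). Chemiluminescence recorded 30 min at 37 °C; read-out was area under the curve.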

Series [2] has as its system Rattus norvegicus. The series is described as follows: Antiinflammatory activity in Wistar albino rat acute inflammatory model assessed as inhibition of formalin-induced paw edema at 20 mg/kg, po administered 1 hr before formalin challenge measured after 3 hrs by plethysmometer relative to control. The format is functional. The arrangement: scale not given: the % may be the effect or the level left. In outline:
(§1)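 Male Wistar rats, 180–200 g, groups of five. Test compound 20 mg/kg po; 1 h later 0.1 mL 2% formalin injected subplantar into left hind paw under light ether anesthesia. Paw volume by water plethysmometer at 0 and 1, 2, 3, 4 h after formalin. % inhibition = (Vt−V0)control minus (Vt−V0)treated, divided by (Vt−V0)control ×100. Mean ± SEM, ANOVA with Student–Newman–Keuls.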

Series [3] is described as follows: Acute toxicity in po dosed Swiss albino mouse after 24 hrs. The class given is organism-based. Particulars: in vivo, read-out: ALD50. The procedure, abridged:
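Four groups of five Swiss albino mice (20–30 g), fasted 24 h beforehand, given compounds orally at graded doses of 0–300 mg/kg. Mortality recorded at each dose level after 24 h to estimate the acute lethal dose (ALD50).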

Series [4] relates to Rattus norvegicus. The series is described as follows: Antiinflammatory activity in Wistar albino rat acute inflammatory model assessed as inhibition of formalin-induced paw edema at 20 mg/kg, po administered 1 hr before formalin challenge measured after 4 hrs by plethysmometer relative to control. The class given is functional. Further details: scale not given: the % may be the effect or the level left. In outline:
as §1

For series [5], the system named is Rattus norvegicus. The series is described as follows: Antiinflammatory activity in Wistar albino rat sub-acute inflammatory model assessed as inhibition of formalin-induced paw edema at 20 mg/kg, po administered daily for 7 days by plethysmometer relative to control. The class given is functional. To be noted: 168 h. In outline: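 Rats dosed orally at 20 mg/kg daily for 7 consecutive days. 0.1 mL 2% formalin given subplantar in left hind paw under light ether 1 h after the first oral dose, with a second injection on day 3. Paw edema weight (g) measured on day 8. % inhibition = (control − treated)/control ×100. Groups of five.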

The subject of series [6] is Rattus norvegicus. The series is described as follows: Gastrointestinal toxicity in Wistar albino rat assessed as ulceration at 100 mg/kg/day, po administered twice daily for 3 days. The class given is organism-based. Further details: route oral. To be noted: in vivo, 72 h. The procedure, abridged:
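Male rats 180–200 g, groups of five, fasted 12 h with water available. Compounds given orally as two equal doses at 0 and 12 h, 100 mg/kg per day, for three successive days; vehicle control 1% gum acacia. Rats killed 6 h after last dose. Stomach opened along greater curvature, washed with cold saline and inspected under 3× lens for hyperemia, hemorrhage, erosions or ulcers.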

Series [7] relates to Rattus norvegicus. Kind of series: Antiinflammatory activity in Wistar albino rat acute inflammatory model assessed as inhibition of formalin-induced paw edema at 20 mg/kg, po administered 1 hr before formalin challenge measured after 2 hrs by plethysmometer relative to control. The class given is functional. The arrangement: scale not given: the % may be the effect or the level left. The procedure, abridged:
as §1

SMILES strings stand for the structures.

With `O=C1NC(=O)/C(=C/c2cn(-c3ccc([N+](=O)[O-])cc3)nc2-c2ccc(Cl)cc2)S1`, in series [1], the inhibition came to 28.4%. The midpoint of inhibition in the series on HL-60, the IC50, lay at 1000 nM. For the same compound, the Activity was found to be 68% in the series with Rattus norvegicus [2], 68% in the series with Rattus norvegicus [4], 0% with Rattus norvegicus [6] and 46% in the series on Rattus norvegicus [7]. In addition, in series [3], the LD50 at 24 h is > 300 mg/kg. Besides, the inhibition in vivo at 20 mg/kg in the series on Rattus norvegicus [5] turned out to be 51%.
